We go through 46 molecules from ChEMBL document CHEMBL1123703, “Hydroxamic acid inhibitors of 5-lipoxygenase” (J Med Chem, 1987).

The first assay concerns the target T1, Polyunsaturated fatty acid 5-lipoxygenase (Rattus norvegicus) (UniProt P12527).
T1 sequence (whole entry): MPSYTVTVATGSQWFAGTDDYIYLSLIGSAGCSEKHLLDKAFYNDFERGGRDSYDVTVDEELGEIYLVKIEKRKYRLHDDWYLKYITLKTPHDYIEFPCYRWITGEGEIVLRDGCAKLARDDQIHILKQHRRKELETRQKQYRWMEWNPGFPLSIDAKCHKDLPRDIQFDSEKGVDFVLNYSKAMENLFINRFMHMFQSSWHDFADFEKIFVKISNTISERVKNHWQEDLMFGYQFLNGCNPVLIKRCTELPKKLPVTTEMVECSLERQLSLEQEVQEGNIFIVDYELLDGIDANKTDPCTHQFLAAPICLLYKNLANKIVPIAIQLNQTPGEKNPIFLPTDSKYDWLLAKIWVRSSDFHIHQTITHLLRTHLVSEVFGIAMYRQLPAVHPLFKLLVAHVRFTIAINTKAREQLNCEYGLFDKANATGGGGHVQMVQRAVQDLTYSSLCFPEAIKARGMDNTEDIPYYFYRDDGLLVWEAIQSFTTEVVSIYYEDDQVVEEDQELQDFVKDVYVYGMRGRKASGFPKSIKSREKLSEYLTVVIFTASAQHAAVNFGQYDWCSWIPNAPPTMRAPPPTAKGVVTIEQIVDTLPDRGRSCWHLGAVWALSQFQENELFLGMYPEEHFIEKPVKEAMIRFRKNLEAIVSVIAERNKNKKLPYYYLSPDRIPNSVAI
Kind of assay: Percent inhibition against RBL-1 5-LO in vitro at 300 uM. The class given is cell-based. In outline: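 20000g supernatant from 1.5 million homogenized RBL-1 cells, with test compound, in 200-μL incubations. Reactions were started with radiolabeled arachidonic acid and stopped by acidification and ether extraction. Products were separated from unconverted substrate by TLC and counted by liquid scintillation. Inhibition was taken from product formed with versus without inhibitor. Run in triplicate.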
The inhibition is the change of the read-out against control, counted positive when it falls. Low values mean a response near the control, high ones a response far below the control. Molecule `NC(=O)c1ccc2ccccc2c1` came in with an inhibition of 9%. The same measure, in the same setting: the result for `CO/C(=N\O)c1ccc2ccccc2c1` reads 74%. Still for that read-out and setting: the result for `NNC(=O)c1ccc2ccccc2c1` reads 6%; that for `O=C(O)c1ccc2ccccc2c1`, 0%.

In another assay the target is T2, Polyunsaturated fatty acid 5-lipoxygenase (Rattus norvegicus, UniProt P12527).
T2 sequence (P12527 whole entry): T1 sequence (whole entry)
Kind of assay: In vitro inhibitory activity against RBL-1 5-LO. Format: cell-based.
Broadly, the IC50 is the midpoint of a concentration-inhibition curve. The molecule `CCCCC/C=C\CCOc1ccc2cc(C(=O)NO)ccc2c1` gave an IC50 of 2.9 µM. Same read-out and setting: with `O=C(NO)c1ccc(C(F)(F)F)cc1` the figure was 27 µM; with `O=C(Cc1ccc2ccccc2c1)NO`, 19 µM; with `O=C(Cc1cccc2ccccc12)NO`, 27 µM. The same measure, in the same setting: the result for `Nc1ccc(C(=O)NO)cc1` reads > 400 µM. Same read-out and setting: with `CN(O)C(=O)c1ccc2ccccc2c1` the figure was 1.3 µM; with `O=C(Cc1ccccc1)NO` [PHENYLACETOHYDROXAMIC ACID], 300 µM. Turning to `O=C(NO)c1ccc([N+](=O)[O-])cc1`, the IC50 was 23 µM. The same measure, in the same setting: the result for `COc1ccc2cc(C(=O)NO)ccc2c1` reads 8.2 µM; that for `O=C(/C=C/c1ccc2ccccc2c1)N(O)C1CCCCC1`, 0.1 µM. For the molecule `O=C(/C=C\c1ccccc1)NO`, the IC50 turned out to be 31 µM. For the molecule `O=C(NO)c1ccc(I)cc1`, the IC50 stood at 15 µM. Same read-out and setting: the result for `Cc1cc(C)c(-c2ccc(C(=O)NO)cc2)c(C)c1` reads 0.29 µM. Same read-out and setting: the result for `Cc1cc(C)c(-c2ccc(/C=C/C(=O)N(C)O)cc2)c(C)c1` reads 0.022 µM; that for `O=C(CCc1ccccc1)NO`, 87 µM; that for `CCCCCCCOc1ccc2cc(C(=O)NO)ccc2c1`, 6.5 µM. Molecule `Cc1ccc(C(=O)NO)cc1` showed an IC50 of 65 µM. On the same count and under the same terms, the result for `C/C(=C\C(=O)N(C)O)c1ccc2ccccc2c1` reads 0.12 µM; that for `O=C(NO)c1ccccc1` [BENZOHYDROXAMATE], 110 µM; that for `CCCCCCCCOc1ccc2cc(C(=O)NO)ccc2c1`, 7.1 µM. The same measure, in the same setting: the result for `O=C(NO)c1cccc2ccccc12` reads 43 µM. As for `O=C(NO)c1ccc(-c2ccc3ccccc3c2)cc1`, the IC50 came out at 0.33 µM. On the same count and under the same terms, the result for `O=C(NO)c1ccc(O)cc1` reads 190 µM; that for `O=C(/C=C/c1ccccc1)NO`, 12 µM. The same measure, in the same setting: with `O=C(CCCc1ccccc1)NO` [PHENYLBUTYRYLHYDROXAMIC ACID] the figure was 27 µM; with `Cc1cc(C)c(-c2ccc(C(=O)N(C)O)cc2)c(C)c1`, 0.064 µM.

As for `O=C(C#Cc1ccccc1)NO`, the IC50 came out at 46 µM. On the same count and under the same terms, with `N#Cc1ccc(C(=O)NO)cc1` the figure was 61 µM; with `C/C(=C\c1ccc2ccccc2c1)C(=O)N(C)O`, 0.47 µM.

In the case of `O=C(/C=C/c1ccc2ccccc2c1)N(O)c1ccccc1`, the half-inhibitory concentration (IC50) is 0.052 µM. The same measure, in the same setting: the result for `CN(O)C(=O)/C=C/c1ccc2ccccc2c1` reads 0.1 µM. On the same count and under the same terms, with `O=C(NO)c1ccc(-c2cccc3ccccc23)cc1` the figure was 0.18 µM; with `O=C(NO)c1ccc2ccccc2c1`, 14 µM; with `O=C(NO)c1ccc(Br)cc1`, 14 µM. Same read-out and setting: the result for `CC(C)N(O)C(=O)/C=C/c1ccc2ccccc2c1` reads 0.082 µM.

For the next assay, the target named is Prostaglandin G/H synthase 1 (Ovis aries) (UniProt P05979). The assay is described as follows: Compound was tested for the percent of inhibition against sheep seminal vesicle cyclooxygenase at 100 uM.
Sequence of Prostaglandin G/H synthase 1 (Ovis aries) (P05979 whole entry, looked up): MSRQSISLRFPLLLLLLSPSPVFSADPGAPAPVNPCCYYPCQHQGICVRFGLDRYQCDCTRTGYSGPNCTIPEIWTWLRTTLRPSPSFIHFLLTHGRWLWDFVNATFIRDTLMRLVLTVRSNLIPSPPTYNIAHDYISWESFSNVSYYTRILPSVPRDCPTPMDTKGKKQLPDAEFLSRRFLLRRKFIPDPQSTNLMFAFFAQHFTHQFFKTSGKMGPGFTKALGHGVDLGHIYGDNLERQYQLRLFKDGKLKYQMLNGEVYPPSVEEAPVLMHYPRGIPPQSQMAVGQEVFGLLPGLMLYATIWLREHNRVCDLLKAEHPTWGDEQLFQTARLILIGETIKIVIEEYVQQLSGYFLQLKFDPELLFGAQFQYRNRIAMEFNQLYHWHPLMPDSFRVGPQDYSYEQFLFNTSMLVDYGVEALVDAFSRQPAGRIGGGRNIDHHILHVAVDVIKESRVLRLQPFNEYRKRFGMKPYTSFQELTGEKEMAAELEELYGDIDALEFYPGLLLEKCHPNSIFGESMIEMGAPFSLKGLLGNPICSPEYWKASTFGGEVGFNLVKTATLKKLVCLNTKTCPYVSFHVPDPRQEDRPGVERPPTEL
`O=C(NO)c1ccc(-c2ccccc2)cc1` had an inhibition of 50%.

The next assay concerns the target T3, Polyunsaturated fatty acid lipoxygenase ALOX12 (Homo sapiens) (UniProt P18054).
T3 sequence (whole entry): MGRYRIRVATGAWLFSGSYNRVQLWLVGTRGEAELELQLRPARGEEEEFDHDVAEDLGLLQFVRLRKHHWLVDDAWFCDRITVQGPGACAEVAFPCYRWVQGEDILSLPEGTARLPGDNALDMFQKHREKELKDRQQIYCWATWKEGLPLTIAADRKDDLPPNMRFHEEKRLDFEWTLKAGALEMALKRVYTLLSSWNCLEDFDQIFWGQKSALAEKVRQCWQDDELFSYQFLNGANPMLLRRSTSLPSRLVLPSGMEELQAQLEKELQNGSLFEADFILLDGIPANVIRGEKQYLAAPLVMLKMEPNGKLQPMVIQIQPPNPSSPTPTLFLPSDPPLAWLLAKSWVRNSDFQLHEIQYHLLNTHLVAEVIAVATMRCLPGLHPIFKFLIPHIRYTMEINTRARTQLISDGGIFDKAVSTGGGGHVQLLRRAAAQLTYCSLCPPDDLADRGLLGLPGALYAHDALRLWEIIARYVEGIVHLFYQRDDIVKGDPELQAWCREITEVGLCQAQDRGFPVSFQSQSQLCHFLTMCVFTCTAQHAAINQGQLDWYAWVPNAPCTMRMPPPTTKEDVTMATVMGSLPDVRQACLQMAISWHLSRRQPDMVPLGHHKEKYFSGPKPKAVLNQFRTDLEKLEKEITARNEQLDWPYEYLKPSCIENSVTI
Kind of assay: Compound was tested for the percent of inhibition against 12-LO at 10 uM. The class given is functional. In outline: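 The RBL-1 enzyme was replaced by human platelet 12-lipoxygenase, soybean 15-lipoxygenase or sheep seminal vesicle cyclooxygenase. Reactions were started with radiolabeled arachidonic acid and stopped by acidification and ether extraction. Products were separated by TLC and counted by liquid scintillation, in triplicate. Inhibition was taken from the ratio of product formed with and without inhibitor.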
Turning to `O=C(NO)c1ccc(-c2ccccc2)cc1`, the inhibition is 86%.

The next assay has as its target T1, Polyunsaturated fatty acid 5-lipoxygenase (Rattus norvegicus). Kind of assay: Percent inhibition against RBL-1 5-LO in vitro at 10 uM. The class given is cell-based. In outline:
(§1)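 200-μL incubations held the 20000g supernatant of 1.5 million homogenized RBL-1 cells plus compound. Radiolabeled arachidonic acid started the reaction; acidification and ether extraction ended it. Product was resolved by TLC and counted by liquid scintillation, in triplicate. Inhibition was taken from the ratio of product formed with and without inhibitor.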
`CCCCCCCCCOc1ccc2cc(C(=O)NO)ccc2c1` had an inhibition of 33%.

Turning to `CCCCCCCCCCCCOc1ccc2cc(C(=O)NO)ccc2c1`, the inhibition is 11%.

The target of the next assay is T2, Polyunsaturated fatty acid 5-lipoxygenase. Kind of assay: Compound was tested for its inhibition activity against the 5-LO in isolated enzyme. In outline:
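5-LO from the 20000g supernatant of 1.5 million homogenized RBL-1 cells, in 200-μL incubations across a range of compound concentrations. Reaction started with radiolabeled arachidonic acid and stopped by acidification and ether extraction. Products were separated from substrate by TLC and counted by liquid scintillation, in triplicate.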
Consider `O=C(NO)c1ccc(-c2ccccc2)cc1`, for which the midpoint of inhibition, the IC50, lay at 4 µM.

Another assay deals with T1, Polyunsaturated fatty acid 5-lipoxygenase (Rattus norvegicus). Kind of assay: Percent inhibition against RBL-1 5-LO in vitro at 100 uM. Format: cell-based. In outline:
as §1
`O=S(=O)(NO)c1ccc2ccccc2c1` yielded an inhibition of 51%. Still for that read-out and setting: with `O=C(CO)c1ccc2ccccc2c1` the figure was 15%.

The target is the same in another assay. The assay is described as follows: Percent inhibition against RBL-1 5-LO in vitro at 30 uM. Format: cell-based. In outline: as §1
For `CN(O)S(=O)(=O)c1ccc2ccccc2c1`, the inhibition is 6%. `CONC(=O)c1ccc2ccccc2c1` gave an inhibition of 0%.

The next assay concerns the target T2, Polyunsaturated fatty acid 5-lipoxygenase. Kind of assay: Compound was tested for its inhibition activity against 5-LO of the whole cell in vitro in rat.
For `O=C(NO)c1ccc(-c2ccccc2)cc1`, the midpoint of inhibition, the IC50, lay at 3.3 µM.

A further assay relates to Seed linoleate 15-lipoxygenase (Glycine max). The assay is described as follows: Compound was tested for the percent of inhibition against soybean 15-LO (at 100 uM).
As for `O=C(NO)c1ccc(-c2ccccc2)cc1`, the inhibition was found to be 30%.

In another assay the target is T1, Polyunsaturated fatty acid 5-lipoxygenase (Rattus norvegicus). The assay is described as follows: Compound was tested for the percent of inhibition against 5-LO at 10 uM. In outline: as §1
In turn, `O=C(NO)c1ccc(-c2ccccc2)cc1` displayed an inhibition of 86%.
